PGC1a acetyl inh – lowers PGC1a acetylation signal in U2OS cells | AlphaScreen anti-acetyl-lysine; with virally co-expressed GCN5 acetyltransferase | inhibition, % at 15.6 µM | actives 0.17% (n = 350,000) | AID 651687;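 active = every replicate shows inhibition of at least 40%; inconclusive = mean inhibition at least 40% but some replicate below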;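 also: 0% = neutral control wells and 100% = positive control wells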
DENV2 CPE rescue – protects cells from dengue virus 2 cytopathic effect. CPE inhibition, % at 9.99 µM. AID 651640. DENV2-infected cells, cytopathic effect rescue, plate reader. actives 1.7% (n = 350,000); in the data active = CPE inhibition above about 20%, passing the limit was not always enough; inconclusive = no clear call, values can overlap the other calls; tested in BHK-21 cells;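 also: 0% = median of neutral control wells and 100% = median of positive control wells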
S100A4 MyoIIA – inhibitors of human S100A4 binding to myosin IIA peptide; actives 0.14% (n = 360,000); AID 652163; S100A4/TAMRA-MyoIIA peptide fluorescence polarization; P26447; inhibition, % at 10.7 µM;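 active = mean inhibition of at least 70% across replicates, with every replicate also reaching that level; inconclusive = mean inhibition reaches 70% but some replicates fall short; inactive = mean inhibition below 70%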
Target sequence (P26447 whole entry, looked up): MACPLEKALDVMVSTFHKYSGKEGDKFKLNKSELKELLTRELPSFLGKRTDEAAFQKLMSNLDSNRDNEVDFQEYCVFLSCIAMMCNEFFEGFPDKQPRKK
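Test system: S100A4 monomer protein. Medium: HEPES buffer with Ca2+, pH 7.2. Reagent: fluorescent myosin IIA peptide, 5 nM. Compound dosing: single-point compound testing. Timing: 5 min between mix addition and reading. Benchmarks: DMSO neutral and TFP positive wells.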
Statin myotox sup – suppressors of simvastatin-induced myotoxicity in C2C12 myotubes; rescue of ATP level, % at 7.49 µM; ATP luminescence, 48 h; scaled: DMSO 0, geranylgeraniol control 100; actives 0.78% (n = 330,000);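 active = mean ATP rescue above about 67%, or every replicate alone reaching that limit, limit read from the data, passing the limit was not always enough; inconclusive = no clear call, values can overlap the other calls; inactive = mean under the limit and some replicate under it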;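 also: myotubes were challenged with 10 µM simvastatin during compound exposure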
SIRT5 block – sirtuin-5 (human) deacylase inhibition | inhibition, % at 15 µM | AID 652115 | Purified SirT5, succinyl-peptide AMC, trypsin-coupled fluorescence | actives 1.1% (n = 330,000) | Q9NXA8; in the data active = inhibition above about 15%; inconclusive = no clear call, values can overlap the other calls
Target sequence (Q9NXA8 whole entry, looked up): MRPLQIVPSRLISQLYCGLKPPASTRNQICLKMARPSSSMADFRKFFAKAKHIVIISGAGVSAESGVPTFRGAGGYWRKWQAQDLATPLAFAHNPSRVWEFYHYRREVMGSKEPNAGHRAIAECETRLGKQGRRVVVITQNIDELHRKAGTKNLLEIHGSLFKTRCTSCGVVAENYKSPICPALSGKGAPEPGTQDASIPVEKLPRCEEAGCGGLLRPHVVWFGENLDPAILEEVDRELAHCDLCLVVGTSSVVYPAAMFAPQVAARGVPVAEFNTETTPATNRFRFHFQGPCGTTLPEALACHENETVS
Numbers without * were called inactive; ? = inconclusive; nt = no result given; ! = a repeat was not active. Rows were chosen to be rich in hits. Some 2.9% of all compounds tested hit in one or more screens of this group.

SMILES	PGC1a acetyl inh	DENV2 CPE rescue	S100A4 MyoIIA	Statin myotox sup	SIRT5 block
O=c1c2[nH]c3cccc(Cl)c3c2ncn1CC1CCCO1 (stereo unspecified)	nt	1	-24	nt	-1
COCCN=C1N[C@@H](c2ccccc2)C(C(=O)OC)=C(C)N1Cc1ccccc1	-1	-5	0	110*	-1
O=C(Cc1ccccc1)N[C@@H]1CC[C@H](CC(=O)N2CCOCC2)O[C@H]1CO	8	3	12	3	2
Cc1noc(C)c1NC(=O)N(C)C[C@@H]1OCCCC[C@@H](C)Oc2ccc(NC(=O)Nc3ccc(C(F)(F)F)cc3)cc2C(=O)N([C@H](C)CO)C[C@@H]1C	5	1	-21	-12	3
C[C@H]1CN([C@@H](C)CO)C(=O)c2cccc(NC(=O)C3CCCCC3)c2O[C@H]1CN(C)S(=O)(=O)c1cccs1	11	-2	-5	11	4
COC(=O)c1c(NC(=O)CC2Sc3ccc(C(F)(F)F)cc3NC2=O)sc(C)c1C (stereo unspecified)	nt	25*	-1	nt	nt
N#C[C@@H]1[C@H](c2ccc(-c3cncnc3)cc2)[C@H](CO)N1C(=O)CN1CCOCC1	7	1	-5	-12	1
O=C(O)c1cc(S(=O)(=O)Nc2cccc3ccccc23)c(Cl)cc1Cl	2	-4	-8	75*	5
C[C@H]1CN([C@@H](C)CO)C(=O)c2cccc(NC(=O)c3ccc(-c4nccs4)cc3)c2O[C@@H]1CN(C)CC1CCCCC1	-9	-4	-2	?	3
C[C@H]1CN([C@@H](C)CO)C(=O)c2cc(NC(=O)CCC(F)(F)F)ccc2O[C@H]1CN(C)Cc1ccc(C(F)(F)F)cc1	3	?	3	4	20*
CCNC(=O)c1cc2c(c(-c3cccc(-c4cncnc4)c3)n1)[C@@H](CCO)N(C(C)=O)C2	nt	40*!	-2	-9	0
CN(C)CCCNC(=O)C[C@H]1CC[C@@H]2[C@@H](COc3ccc(NC(=O)c4ccccc4F)cc3C(=O)N2C)O1	0	-6	-4	1	1
C[C@@H]1CN([C@@H](C)CO)C(=O)c2cc(NC(=O)c3ccncc3)ccc2O[C@@H](C)CCCCO[C@H]1CN(C)Cc1ccc(C(F)(F)F)cc1	nt	-6	1	116*	15
Cc1noc(C)c1S(=O)(=O)Nc1ccc2c(c1)C(=O)N([C@H](C)CO)C[C@@H](C)[C@H](CN(C)Cc1ccc(C(F)(F)F)cc1)OCCCC[C@@H](C)O2	5	-4	-3	nt	24*
COc1cccc(-c2ccc([C@@H]3[C@@H](CO)N4CCCCN(S(=O)(=O)c5cn(C)cn5)C[C@H]34)cc2)c1	1	73*	-13	5	10
C[C@@H]1CN([C@H](C)CO)S(=O)(=O)c2ccc(C#C[C@@H](C)O)cc2O[C@H]1CN(C)CC1CCCC1	-34	1	14	-119	3
NC(=S)N=Nc1c(O)n(Cc2ccccc2)c2ccccc12	1	63*	-3	nt	6
CC(C)[C@H](N)c1nnc(SCC(=O)c2ccc(Cl)cc2)o1	-4	nt	nt	1	nt
COc1cccc(C#Cc2ccc3c(c2)O[C@@H](CN(C)C(=O)c2ccccn2)[C@@H](C)CN([C@H](C)CO)S3(=O)=O)c1	-11	?	-3	-2	16*!
C[C@@H]1CN([C@@H](C)CO)C(=O)c2cc(NC(=O)Cc3cn(C)c4ccccc34)ccc2O[C@@H]1CN(C)Cc1ccc(C(=O)Nc2ccccc2N)cc1	2	0	4	43	nt
COc1ccc(C(=S)N2CCOCC2)cc1OC(=O)c1ccccc1	4	24*	-1	17	-4
COC(=O)C1=C(C)N(Cc2ccccc2C(F)(F)F)C(=NCc2ccc(OC)cc2)NC1c1ccccc1 (stereo unspecified)	nt	42*	4	nt	-1
COc1ccc(C(=O)N2CC3(CC(c4cccc(NC(=O)COc5ccc(Cl)cc5)c4)=NO3)C[C@@H]2C(N)=O)cc1 (stereo partly specified)	-25	0	-1	6	-4
O=C(Nc1ccc(Cl)cc1)N[C@H]1CC[C@H](CCn2cc(C3(O)CCCC3)nn2)O[C@H]1CO	5	4	3	-4	0
C/C(=N\Nc1ncc(Cl)cc1Cl)c1ccc2c(c1)OCO2	nt	2	0	nt	25*
CC(C)(C)NC(=O)CN(C(=O)Cn1nnc(-c2ccccc2F)n1)c1cccc2c1CCCC2	-6	nt	nt	153*	nt
O=C(C[C@H]1C[C@H]2c3cc(NC(=O)CC4CC4)ccc3O[C@H]2[C@H](CO)O1)NCc1ccncc1	-3	5	4	-1	0
C[C@H](NC(=O)C[C@H]1C[C@H]2c3cc(N(C)C)ccc3O[C@H]2[C@@H](CO)O1)c1ccccc1	-7	0	10	-4	-5
COc1ccc(-c2noc(Cn3cc(S(=O)(=O)N4CCCC4)ccc3=O)n2)cc1	-6	1	-11	0	22*
CO[C@@H]1CN(C)C(=O)c2cc(NC(C)=O)ccc2OC[C@@H](C)N(Cc2ccc(F)cc2)C[C@@H]1C	4	6	-15	6	-2

High-throughput results: PubChem BioAssay, Broad Institute
